Laboratory results from ChEMBL document CHEMBL3580613, “First enantiospecific syntheses of marine merosesquiterpenes neopetrosiquinones a and B: evaluation of biological activity” (J Nat Prod, 2015).
The source made the active and inactive calls. The calls are words filed in the database; no cut-off is given here.

Legend:
A549 [1] = test: Induction of cell cycle arrest in 24 hrs serum-starved human A549 cells assessed as accumulation at G0-G1 phase at antiproliferative IC50 incubated for 24 hrs by propidium iodide staining based flow cytometry (reference value: 62 +/- 1%); type: functional
T84 [2] = test: Induction of apoptosis in 24 hrs serum-starved human T84 cells assessed as accumulation at subG1 phase at 2 times antiproliferative IC50 incubated for 24 hrs by propidium iodide staining based flow cytometry (reference value: 4 +/- 0.3%); type: functional
T84 [3] = test: Induction of cell cycle arrest in 24 hrs serum-starved human T84 cells assessed as accumulation at S phase at 2 times antiproliferative IC50 incubated for 24 hrs by propidium iodide staining based flow cytometry (reference value: 13 +/- 0.6%); type: functional
T84 [4] = test: Induction of cell cycle arrest in 24 hrs serum-starved human T84 cells assessed as accumulation at G2-M phase at 2 times antiproliferative IC50 incubated for 24 hrs by propidium iodide staining based flow cytometry (reference value: 18 +/- 1%); type: functional
MCF7 [5] = test: Induction of cell cycle arrest in 24 hrs serum-starved human MCF7 cells assessed as accumulation at G0-G1 phase at 2 times antiproliferative IC50 incubated for 24 hrs by propidium iodide staining based flow cytometry (reference value: 51 +/- 0.9%); type: functional
MCF7 [6] = test: Induction of apoptosis in 24 hrs serum-starved human MCF7 cells assessed as accumulation at subG1 phase at antiproliferative IC50 incubated for 24 hrs by propidium iodide staining based flow cytometry (reference value: 4 +/- 1.1%); type: functional
MCF7 [7] = test: Induction of cell cycle arrest in 24 hrs serum-starved human MCF7 cells assessed as accumulation at G2-M phase at 2 times antiproliferative IC50 incubated for 24 hrs by propidium iodide staining based flow cytometry (reference value: 28 +/- 0.3%); type: functional
MCF7 [8] = test: Induction of apoptosis in human MCF7 cells at antiproliferative IC50 incubated for 6 hrs by fluorescence microscopy based TUNEL DNA fragmentation assay; type: functional, cell-based
MCF7 [9] = test: Induction of cell cycle arrest in 24 hrs serum-starved human MCF7 cells assessed as accumulation at G0-G1 phase at antiproliferative IC50 incubated for 24 hrs by propidium iodide staining based flow cytometry (reference value: 51 +/- 0.9%); type: functional
T84 [10] = test: Antiproliferative activity against human T84 cells incubated for 3 days by sulforhodamine B assay; type: functional, cell-based; details: T84, 72 h
How it was run: (§1)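 Cells in DMEM with 10% heat-inactivated FBS, penicillin–streptomycin and 2 mM L-glutamine at 37 °C, 5% CO2. Seeded at 5 × 10^3 cells/cm2 in quadruplicate. After 24 h, exposed to increasing compound concentrations for 3 days. Fixed with cold 10% TCA, stained with 0.4% sulforhodamine in 1% acetic acid, dye solubilized in 10 mM Tris-base pH 10.5, OD read at 492 nm. IC50 by linear interpolation on semilog dose–response curve. Mean ± SEM of four independent determinations.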

T84 [11] = test: Induction of apoptosis in 24 hrs serum-starved human T84 cells assessed as accumulation at subG1 phase at antiproliferative IC50 incubated for 24 hrs by propidium iodide staining based flow cytometry (reference value: 4 +/- 0.3%); type: functional
A549 [12] = test: Antiproliferative activity against human A549 cells incubated for 3 days by sulforhodamine B assay; type: functional, cell-based; details: A549, 72 h; how it was run: as §1
MCF7 [13] = test: Antiproliferative activity against human MCF7 cells incubated for 3 days by sulforhodamine B assay; type: functional, cell-based; details: MCF7, 72 h; how it was run: as §1
T84 [14] = test: Induction of cell cycle arrest in 24 hrs serum-starved human T84 cells assessed as accumulation at G0-G1 phase at 2 times antiproliferative IC50 incubated for 24 hrs by propidium iodide staining based flow cytometry (reference value: 65 +/- 1.1%); type: functional
A549 [15] = test: Induction of apoptosis in 24 hrs serum-starved human A549 cells assessed as accumulation at subG1 phase at 2 times antiproliferative IC50 incubated for 24 hrs by propidium iodide staining based flow cytometry (reference value: 3.5 +/- 1.1%); type: functional
MCF7 [16] = test: Induction of apoptosis in 24 hrs serum-starved human MCF7 cells assessed as accumulation at subG1 phase at 2 times antiproliferative IC50 incubated for 24 hrs by propidium iodide staining based flow cytometry (reference value: 4 +/- 1.1%); type: functional
A549 [17] = test: Induction of cell cycle arrest in 24 hrs serum-starved human A549 cells assessed as accumulation at S phase at 2 times antiproliferative IC50 incubated for 24 hrs by propidium iodide staining based flow cytometry (reference value: 12 +/- 0.9%); type: functional
A549 [18] = test: Induction of cell cycle arrest in 24 hrs serum-starved human A549 cells assessed as accumulation at G2-M phase at antiproliferative IC50 incubated for 24 hrs by propidium iodide staining based flow cytometry (reference value: 22 +/- 1.8%); type: functional
T84 [19] = test: Induction of cell cycle arrest in 24 hrs serum-starved human T84 cells assessed as accumulation at S phase at antiproliferative IC50 incubated for 24 hrs by propidium iodide staining based flow cytometry (reference value: 13 +/- 0.6%); type: functional
MCF7 [20] = test: Induction of cell cycle arrest in 24 hrs serum-starved human MCF7 cells assessed as accumulation at S phase at antiproliferative IC50 incubated for 24 hrs by propidium iodide staining based flow cytometry (reference value: 17 +/- 0.8%); type: functional
MCF7 [21] = test: Induction of cell cycle arrest in 24 hrs serum-starved human MCF7 cells assessed as accumulation at S phase at 2 times antiproliferative IC50 incubated for 24 hrs by propidium iodide staining based flow cytometry (reference value: 17 +/- 0.8%); type: functional
MCF7 [22] = test: Induction of cell cycle arrest in 24 hrs serum-starved human MCF7 cells assessed as accumulation at G2-M phase at antiproliferative IC50 incubated for 24 hrs by propidium iodide staining based flow cytometry (reference value: 28 +/- 0.3%); type: functional
A549 [23] = test: Induction of cell cycle arrest in 24 hrs serum-starved human A549 cells assessed as accumulation at G0-G1 phase at 2 times antiproliferative IC50 incubated for 24 hrs by propidium iodide staining based flow cytometry (reference value: 62 +/- 1%); type: functional
A549 [24] = test: Induction of cell cycle arrest in 24 hrs serum-starved human A549 cells assessed as accumulation at G2-M phase at 2 times antiproliferative IC50 incubated for 24 hrs by propidium iodide staining based flow cytometry (reference value: 22 +/- 1.8%); type: functional
T84 [25] = test: Induction of cell cycle arrest in 24 hrs serum-starved human T84 cells assessed as accumulation at G0-G1 phase at antiproliferative IC50 incubated for 24 hrs by propidium iodide staining based flow cytometry (reference value: 65 +/- 1.1%); type: functional
T84 [26] = test: Induction of cell cycle arrest in 24 hrs serum-starved human T84 cells assessed as accumulation at G2-M phase at antiproliferative IC50 incubated for 24 hrs by propidium iodide staining based flow cytometry (reference value: 18 +/- 1%); type: functional
A549 [27] = test: Induction of cell cycle arrest in 24 hrs serum-starved human A549 cells assessed as accumulation at S phase at antiproliferative IC50 incubated for 24 hrs by propidium iodide staining based flow cytometry (reference value: 12 +/- 0.9%); type: functional
A549 [28] = test: Induction of apoptosis in 24 hrs serum-starved human A549 cells assessed as accumulation at subG1 phase at antiproliferative IC50 incubated for 24 hrs by propidium iodide staining based flow cytometry (reference value: 3.5 +/- 1.1%); type: functional
MCF7 [29] = test: Induction of apoptosis in human MCF7 cells at 2 times antiproliferative IC50 incubated for 6 hrs by fluorescence microscopy based TUNEL DNA fragmentation assay; type: functional, cell-based
Trypanosoma cruzi = test: Antiparasitic activity against Trypanosoma cruzi; type: functional, organism-based

Row | SMILES | Activity (A549 [1]) [%] | Activity (T84 [2]) [%] | Activity (T84 [3]) [%] | Activity (T84 [4]) [%] | Activity (MCF7 [5]) [%] | Activity (MCF7 [6]) [%] | Activity (MCF7 [7]) [%] | Activity (MCF7 [9]) [%] | IC50 (T84 [10]) [µM] | Activity (T84 [11]) [%] | IC50 (A549 [12]) [µM] | IC50 (MCF7 [13]) [µM] | Activity (T84 [14]) [%] | Activity (A549 [15]) [%] | Activity (MCF7 [16]) [%] | Activity (A549 [17]) [%] | Activity (A549 [18]) [%] | Activity (T84 [19]) [%] | Activity (MCF7 [20]) [%] | Activity (MCF7 [21]) [%] | further results
1 | C[C@]1(CO)CCC[C@]2(C)c3cc4c(cc3C=C[C@@H]12)C(=O)C=CC4=O | 62 | 14 | 9 | 7.1 | 5 | 32 | 1.7 | 39 | 11.5 | 6.2 | 8.3 | 7.7 | 71 | 6.1 | 93 | 12 | 17 | 17 | 12 | 0.7 | Activity (MCF7 [8]): Active; Activity (MCF7 [22]): 17%; Activity (A549 [23]): 67%; Activity (A549 [24]): 15%; Activity (T84 [25]): 59%; Activity (T84 [26]): 18%; Activity (A549 [27]): 16%; Activity (A549 [28]): 4%
2 | COc1ccc(OC)c2cc3c(cc12)C(=O)C[C@H]1[C@@](C)(CO)CCC[C@]31C | 68 | 8.2 | 9.4 | 6.1 | 6.9 | 6.6 | 1 | 66 | 42 | 5.7 | 21 | 33 | 76 | 18 | 91 | 7.5 | 14 | 15 | 11 | 0.7 | Activity (MCF7 [22]): 17%; Activity (MCF7 [29]): Active; Activity (A549 [23]): 67%; Activity (A549 [24]): 8%; Activity (T84 [25]): 68%; Activity (T84 [26]): 12%; Activity (A549 [27]): 12%; Activity (A549 [28]): 5.7%
3 | CC1(C)CCC[C@@]2(C)c3cc4c(cc3CC[C@H]12)C(=O)C=CC4=O [CYCLOZONARONE] | – | – | – | – | – | – | – | – | – | – | – | – | – | – | – | – | – | – | – | – | IC50 (Trypanosoma cruzi): 700 nM
4 | C[C@]1(CO)CCC[C@]2(C)c3cc4c(cc3C(=O)C[C@@H]12)C(=O)C=CC4=O | 63 | 6.3 | 17 | 15 | 24 | 34 | 9.7 | 37 | 8 | 5.6 | 4.1 | 6.6 | 62 | 8.1 | 60 | 16 | 20 | 15 | 9.4 | 6.4 | Activity (MCF7 [8]): Active; Activity (MCF7 [22]): 19%; Activity (A549 [23]): 59%; Activity (A549 [24]): 17%; Activity (T84 [25]): 63%; Activity (T84 [26]): 17%; Activity (A549 [27]): 14%; Activity (A549 [28]): 3.9%
